Experiments:
[1] = biological target: T1, Protein kinase C epsilon type (Homo sapiens, UniProt Q02156); assay: Inhibition of PKC epsilon
T1 sequence (Q02156 whole entry): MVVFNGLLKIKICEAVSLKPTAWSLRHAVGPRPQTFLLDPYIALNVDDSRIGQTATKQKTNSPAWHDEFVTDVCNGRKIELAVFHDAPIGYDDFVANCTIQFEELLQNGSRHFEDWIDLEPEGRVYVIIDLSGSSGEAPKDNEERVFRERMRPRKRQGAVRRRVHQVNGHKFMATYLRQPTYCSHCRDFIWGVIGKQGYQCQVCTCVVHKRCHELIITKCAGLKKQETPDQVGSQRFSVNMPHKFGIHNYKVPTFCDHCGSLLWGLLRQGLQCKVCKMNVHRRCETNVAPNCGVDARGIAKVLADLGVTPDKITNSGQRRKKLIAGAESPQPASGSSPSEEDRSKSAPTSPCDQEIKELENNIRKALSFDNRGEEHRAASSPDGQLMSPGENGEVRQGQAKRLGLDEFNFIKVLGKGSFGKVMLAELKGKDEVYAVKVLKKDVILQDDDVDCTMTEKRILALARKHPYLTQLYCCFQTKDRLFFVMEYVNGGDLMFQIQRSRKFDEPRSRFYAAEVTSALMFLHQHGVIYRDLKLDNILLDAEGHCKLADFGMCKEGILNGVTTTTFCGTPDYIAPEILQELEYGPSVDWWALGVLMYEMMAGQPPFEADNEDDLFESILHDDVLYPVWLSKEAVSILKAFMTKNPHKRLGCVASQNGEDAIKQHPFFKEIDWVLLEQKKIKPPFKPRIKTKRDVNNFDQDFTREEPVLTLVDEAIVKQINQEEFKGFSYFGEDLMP
Outline: (§1)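 Purified PKC isoenzyme (20 ng) starts the reaction. Mix: phosphatidylserine 40 µg/ml/diacylglycerol 1.76 µg/ml vesicles, 20 mM HEPES pH 7.5, 10 mM MgCl2, 200 µg/ml histone substrate, 100 µM CaCl2, 47.5 µM EGTA, 20 µM [32P]ATP; compounds in DMSO. 10 min at 30°, stopped with cold TCA plus BSA, precipitate filtered and scintillation-counted.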

[2] = biological target: Protein kinase C beta type (Homo sapiens, UniProt P05771); assay: Inhibition of PKC beta2; outline: as §1
[3] = Therapeutic index, IC50 for human H9 cells to EC50 for HIV1 3B; format: cell-based; conditions: read-out: Ratio IC50/EC50
[4] = test system: Human immunodeficiency virus 1; assay: Antiviral activity against HIV1 3B in human H9 cells assessed as inhibition of viral replication after 3 days by p24 antigen capture assay; format: functional, organism-based; conditions: Human immunodeficiency virus 1, 3B, H9, 72 h
Outline: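 H9 lymphocytes (1 × 10^7 cells/ml) exposed to HIV-1 IIIB for 1 h at 37°, washed free of unadsorbed virus, resuspended at […] and mixed with an equal volume of compound dilution; 3 days at 37°. Infection read by p24 antigen capture, at four concentrations relative to infected untreated cultures; EC50 = concentration inhibiting replication by 50%.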

H9 = assay: Cytotoxicity against human H9 cells after 3 days; format: cell-based; conditions: H9, 72 h
Outline: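 Uninfected H9 lymphocytes cultured with an equal volume of compound dilution for 3 days at 37°. Cell density then counted; IC50 = concentration inhibiting lymphocyte growth by 50%.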

[5] = biological target: Protein kinase C delta type (Homo sapiens, UniProt Q05655); assay: Inhibition of PKC delta; outline: as §1
[6] = biological target: Protein kinase C gamma type (Homo sapiens, UniProt P05129); assay: Inhibition of PKC gamma; outline: as §1

Sequence of Protein kinase C beta type (P05771 whole entry): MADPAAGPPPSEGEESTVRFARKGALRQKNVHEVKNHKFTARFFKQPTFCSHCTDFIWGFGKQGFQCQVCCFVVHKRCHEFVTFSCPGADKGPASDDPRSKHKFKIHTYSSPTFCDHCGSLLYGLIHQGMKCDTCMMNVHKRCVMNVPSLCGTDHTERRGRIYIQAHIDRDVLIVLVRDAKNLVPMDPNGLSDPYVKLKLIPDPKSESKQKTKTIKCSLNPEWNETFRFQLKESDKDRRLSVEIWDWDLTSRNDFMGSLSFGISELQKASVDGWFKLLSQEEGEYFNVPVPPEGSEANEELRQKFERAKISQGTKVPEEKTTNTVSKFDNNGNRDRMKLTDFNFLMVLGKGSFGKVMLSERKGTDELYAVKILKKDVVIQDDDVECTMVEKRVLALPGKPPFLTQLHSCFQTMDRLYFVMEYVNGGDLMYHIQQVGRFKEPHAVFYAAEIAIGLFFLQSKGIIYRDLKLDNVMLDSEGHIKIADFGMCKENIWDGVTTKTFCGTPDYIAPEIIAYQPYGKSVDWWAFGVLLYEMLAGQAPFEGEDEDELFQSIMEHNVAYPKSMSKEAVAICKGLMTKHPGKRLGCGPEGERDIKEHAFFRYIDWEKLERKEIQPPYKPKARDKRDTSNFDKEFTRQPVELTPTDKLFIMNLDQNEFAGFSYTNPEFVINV
Sequence of Protein kinase C delta type (Q05655 whole entry): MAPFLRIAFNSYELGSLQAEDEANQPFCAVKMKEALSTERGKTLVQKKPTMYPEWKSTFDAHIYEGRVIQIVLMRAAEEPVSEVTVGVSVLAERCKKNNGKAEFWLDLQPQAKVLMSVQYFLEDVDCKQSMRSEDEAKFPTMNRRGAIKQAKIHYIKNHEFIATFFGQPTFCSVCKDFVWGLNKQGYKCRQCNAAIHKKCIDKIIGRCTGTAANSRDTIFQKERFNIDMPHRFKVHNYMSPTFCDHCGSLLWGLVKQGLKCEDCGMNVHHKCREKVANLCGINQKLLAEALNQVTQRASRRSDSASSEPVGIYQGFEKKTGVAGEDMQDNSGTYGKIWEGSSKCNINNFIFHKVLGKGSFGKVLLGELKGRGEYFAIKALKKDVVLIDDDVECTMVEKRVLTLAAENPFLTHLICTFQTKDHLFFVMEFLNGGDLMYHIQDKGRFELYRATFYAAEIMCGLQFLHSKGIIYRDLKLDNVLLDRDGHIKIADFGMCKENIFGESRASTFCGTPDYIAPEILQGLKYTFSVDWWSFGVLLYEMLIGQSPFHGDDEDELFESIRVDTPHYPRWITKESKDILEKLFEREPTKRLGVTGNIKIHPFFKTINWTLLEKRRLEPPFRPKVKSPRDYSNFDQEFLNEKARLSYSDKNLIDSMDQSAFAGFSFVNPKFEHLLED

Structure (SMILES)	IC50 [1] [µM]	IC50 [2] [µM]	selectivity ratio [3]	EC50 [4] [µM]	IC50 (H9) [µM]	IC50 [5] [µM]	IC50 [6] [µM]
Cc1cn([C@H]2C[C@H](N=[N+]=[N-])[C@@H](CO)O2)c(=O)[nH]c1=O [ZIDOVUDINE]	> 150	> 150					
C=C(C)[C@@H]1CC[C@]2(CO)CC[C@]3(C)[C@H](CC[C@@H]4[C@@]5(C)CC[C@H](O)C(C)(C)[C@@H]5CC[C@]43C)[C@@H]12 [BETULIN]	> 150	> 150	1.9	23	45		
C=C(C)[C@@H]1CC[C@]2(C(=O)O)CC[C@]3(C)[C@H](CC[C@@H]4[C@@]5(C)CC[C@H](OC(=O)/C=C/C)C(C)(C)[C@@H]5CC[C@]43C)[C@@H]12	> 150	> 150	2.5	19	48		
CC(C)[C@@H]1CC[C@]2(C(=O)O)CC[C@]3(C)C(CCC4[C@@]5(C)CC[C@H](O)C(C)(C)C5CC[C@]43C)C12 (stereo partly drawn) [DIHYDROBETULINIC ACID]	> 150	> 150	14	0.9		46	
C=C(C)[C@@H]1CC[C@]2(C(=O)O)CC[C@]3(C)[C@H](CC[C@@H]4[C@@]5(C)CC[C@H](OC(C)=O)C(C)(C)[C@@H]5CC[C@]43C)[C@@H]12	> 150	> 150	0.8	25	20		
C=C(C)[C@@H]1CC[C@]2(C(=O)O)CC[C@]3(C)[C@H](CC[C@@H]4[C@@]5(C)CC[C@H](OC(=O)c6ccccc6)C(C)(C)[C@@H]5CC[C@]43C)[C@@H]12	> 150	> 150	1	15	15		74
C=C(C)[C@@H]1CC[C@]2(C(=O)O)CC[C@]3(C)[C@H](CC[C@@H]4[C@@]5(C)CC[C@H](OS(=O)(=O)O)C(C)(C)[C@@H]5CC[C@]43C)[C@@H]12	> 150	> 150	1.7	20	35		37
C=C(C)[C@@H]1CC[C@]2(C(=O)O)CC[C@]3(C)[C@H](CC[C@@H]4[C@@]5(C)CC[C@H](O)C(C)(C)[C@@H]5CC[C@]43C)[C@@H]12 [BETULINIC ACID]	> 150	> 150		1.4			
CC(=O)[C@@H]1CC[C@]2(C(=O)O)CC[C@]3(C)[C@H](CC[C@@H]4[C@@]5(C)CC[C@H](O)C(C)(C)[C@@H]5CC[C@]43C)[C@@H]12 [PLATANIC ACID]	> 150	> 150	13	6.5	90		
C=C(C)[C@@H]1CC[C@]2(C(=O)OCC(=O)OC)CC[C@]3(C)[C@H](CC[C@@H]4[C@@]5(C)CC[C@H](O)C(C)(C)[C@@H]5CC[C@]43C)[C@@H]12	> 150	> 150	1.5	17	26		
C=C(C)[C@@H]1CC[C@]2(C(=O)O)CC[C@]3(C)[C@H](CC[C@@H]4[C@@]5(C)CC[C@H](OC(=O)CCC(=O)O)C(C)(C)[C@@H]5CC[C@]43C)[C@@H]12	> 150	> 150	4	4	16	49	
